Reference: paper PMC6431230 (Proceedings of the National Academy of Sciences of the …, 2019)
Bridge positions count the residues as written; N and C are the ends. Square brackets hold non-standard residues; d marks the D form. Ends that are not written are not given here. Peptide text beside a SMILES is read from it. Orn = NCCC[C@H](N)C(=O)O; Mpa = O=C(O)CCS

Tests used:
ants = assay: Effect of injected DMSO on ant survivability; format: in vivo, Camponotus fellah
CYP4G1 expression = assay: CYP4G1 expression; format: in vivo, Camponotus fellah; settings: 24 h
Method in brief: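 Workers were chilled on ice and injected with 1.5 µL into the abdomen through the intersegmental membrane. Controls received ant saline mixed with water (1:10 for 1 mM, 1:5 for 2 mM). RNA was extracted 24 h post-injection. SYBR qRT-PCR on 200 ng total RNA used ef1a/rp2 references and per-experiment average scaling.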

[1] = tested on: cuticular hydrocarbons (CHCs); assay: Cuticular hydrocarbon quantification after antagonist injection; format: in vivo, Camponotus fellah; settings: injection of 2 mM atosiban
Method in brief: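 Workers were ice-anesthetized and injected with 1.5 µL into the abdomen through the intersegmental membrane. Dosing was 100 µM test compound in 1% DMSO, or 2 mM of the water-soluble antagonist. Controls were ant saline mixed with the matching solvent (DMSO 1:100; water 1:5). Normal, branched and total cuticular alkanes were then extracted and quantified.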

[2] = target: T1, oxytocin receptor (human OXTR) (Homo sapiens, UniProt P30559); assay: Calcium assay; format: cell-based
T1 sequence (P30559 1-389): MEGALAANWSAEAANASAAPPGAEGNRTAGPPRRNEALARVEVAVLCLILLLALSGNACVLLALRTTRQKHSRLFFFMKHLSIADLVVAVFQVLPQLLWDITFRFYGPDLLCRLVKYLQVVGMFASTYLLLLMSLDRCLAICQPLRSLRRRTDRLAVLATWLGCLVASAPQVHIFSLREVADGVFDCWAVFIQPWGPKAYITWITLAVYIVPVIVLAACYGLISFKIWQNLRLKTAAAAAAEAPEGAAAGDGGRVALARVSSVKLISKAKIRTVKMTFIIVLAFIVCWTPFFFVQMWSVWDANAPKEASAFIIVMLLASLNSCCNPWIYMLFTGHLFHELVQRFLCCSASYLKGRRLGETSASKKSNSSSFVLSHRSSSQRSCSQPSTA

inotocin receptor [3] = assay: TR-FRET; format: binding, Camponotus fellah; settings: 10 nM labeled inotocin ligand, atosiban 1.95 µM to 2 mM
[4] = target: inotocin receptor (not stated (C. fellah or C. japonicus cDNA cloned)); assay: FRET or BRET
inotocin receptor [5] = assay: Calcium assay; format: cell-based, Camponotus fellah; settings: CHO cells expressing inotocin receptor, Fluo-4 cytosolic calcium

For `C[S+](C)[O-]` [DMSO], the “Effect on ant survivability” value (ants; 1% DMSO) was “no effect on survivability” and the “Effect on ant survivability” value (ants; 10% DMSO) was “high lethality”.
In the case of `CCOc1ccc(C[C@H]2NC(=O)CCSSC[C@@H](C(=O)N3CCC[C@H]3C(=O)N[C@@H](CCCN)C(=O)NCC(N)=O)NC(=O)[C@H](CC(N)=O)NC(=O)[C@H]([C@@H](C)O)NC(=O)[C@H]([C@@H](C)CC)NC2=O)cc1` [atosiban] ([Mpa][dY](Et)ITNCP[Orn]G-NH2; disulfide 1-6 (inferred)), the “CYP4G1 expression vs control” value (CYP4G1 expression; 1 mM injected, P = 0.026) is reported as “significantly down-regulated”, the “CYP4G1 expression vs control” value (CYP4G1 expression; 2 mM injected, P = 0.0002) is reported as “significantly down-regulated” and the “Quantity of normal alkanes vs control” value ([1]; P = 0.008) is reported as “reduced quantities”. For the same compound, the “Total quantity of alkanes vs control” value ([1]; P = 0.012) was “significantly lower”, the “Quantity of branched alkanes vs control” value ([1]; P = 0.088) was “tendency for reduced” and the IC50 [2] was 0.65 µM. For the same compound, the “IC50, decrease in FRET ratio (binding between inotocin and inotocin receptor)” value (inotocin receptor [3]) was 58.8 µM.
Compound atosiban (peptide) has an IC50 [4] of 58.8 µM.
With “vasopressin (CYFQNCPRG-NH2; disulfide 1-6 (inferred); ends not checked; UniProt P01185 20-28, looked up)” the “Activation of inotocin receptor” value (inotocin receptor [5]) was “not”.
